High-throughput results from PubChem BioAssay.
In the library only some 2.5% were active in any assay of this set; here they are far more common.
TCR CD3 inh – inhibitors of human TCR-CD3 interaction. 360,000 compounds, 0.37% hits. inhibition, % at 9.4 µM. AID 651800. TAMRA-labeled TCR probe fluorescence, biochemical;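 also: recombinant mutant TCR 2C K166C tagged with TAMRA read by polarization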
SIAE inh – blocks human sialic acid acetylesterase. Q9HAT2. SIAE FP-Rh probe binding, fluorescence polarization. inhibition, % at 9.66 µM. 370,000 compounds, 0.69% hits. AID 1053197;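 active = inhibition above a cutoff: mean of compounds within the control limits plus 3 SD of those, cut at about 17% in these data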
HTRA1 inh – inhibitors of human serine peptidase HTRA1; AID 504803; 340,000 compounds, 0.5% hits; recombinant HTRA1, FP-rhodamine activity-based probe, fluorescence polarization; inhibition, % at 5.96 µM; Q92743; in the data active = inhibition above about 36%
rCAG binder – molecules binding r(CAG) RNA repeats; r(CAG) RNA repeat, TO-PRO-1 dye displacement fluorescence; inhibition, % at 3 µM; 370,000 compounds, 1.3% hits; AID 651821;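 active = inhibition above the plate cutoff, the mean of all test compounds on that plate plus 3 SD, cut at about 35% in these data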;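 also: higher means more dye released from RNA so lower well fluorescence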
mABHD4 FP – ABHD4 (mouse) inhibition, primary FP screen | Q8VD66 | purified mABHD4, FP-Rh probe fluorescence polarization | inhibition, % at 8.92 µM | 370,000 compounds, 0.54% hits | AID 720543;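 active = inhibition exceeding the mean over every tested compound plus 3 SD, cut at about 30% in these data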
Target sequence (Q8VD66 whole entry, looked up): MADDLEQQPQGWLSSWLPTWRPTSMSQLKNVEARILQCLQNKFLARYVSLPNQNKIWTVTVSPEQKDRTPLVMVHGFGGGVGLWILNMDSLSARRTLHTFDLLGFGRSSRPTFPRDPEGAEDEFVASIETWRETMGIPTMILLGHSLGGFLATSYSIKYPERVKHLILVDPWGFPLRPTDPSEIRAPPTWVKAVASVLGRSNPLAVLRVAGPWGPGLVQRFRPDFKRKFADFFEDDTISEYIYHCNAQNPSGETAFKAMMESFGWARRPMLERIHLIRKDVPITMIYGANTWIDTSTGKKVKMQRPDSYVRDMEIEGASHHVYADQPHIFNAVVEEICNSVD
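Assay system: Wild-type mouse ABHD4 protein | Medium: HEPES pH 7.0 buffer, 150 mM NaCl, 0.01% Pluronic F-127 | Incubation: Enzyme–compound pre-incubation 45 min, then probe 60 min, both 25 °C | Technique: Fluorescence polarization with parallel and perpendicular emission, 525/598 nm | Evaluation: % inhibition of FP-Rh probe binding versus controls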
BSA TAMRA ctr – interferes with TAMRA-BSA probe, flagging TCR-CD3 hits | 1,200 compounds, 10% hits | inhibition, % at 9.4 µM | TAMRA-labeled BSA probe fluorescence counterscreen | shares compounds with TCR CD3 inh | AID 652035; in the data active = inhibition above about 23%
TCR-CD3 conf – confirmation of human TCR-CD3 interaction inhibitors. TAMRA-labeled TCR probe fluorescence binding assay. 1,200 compounds, 48% hits. shares compounds with TCR CD3 inh. inhibition, % at 9.4 µM
Of the large screens only hits and unclear results are named; the others gave an inactive call (follow-up assays come after a bar, where shown). Rule as the data show it, unless noted: active = inhibition above about 19%; inactive = the rest.

O=C(N/N=C/c1cccc([N+](=O)[O-])c1)c1ccc2c(c1)OCCO2	none
CCCCNC(=O)c1onc(CSc2cc(C)cc(C)c2)c1C(=O)NCCCC	none
CCC1=NN(C(=O)c2ccccc2Br)C(O)(c2ccc(Br)cc2)C1 (stereo unspecified)	none
NS(=O)(=O)c1cccc(NC(=O)COC(=O)c2cc(-c3ccc(Cl)cc3)nc3ccccc23)c1	TCR CD3 inh 81 | BSA TAMRA ctr inactive | TCR-CD3 conf 35
Cn1cccc1CC(=O)NNC(=S)NC(=O)c1ccccc1Br	TCR CD3 inh 28 | BSA TAMRA ctr inactive | TCR-CD3 conf inactive
CNC(=S)N/N=C/C1=CCC2CC1C2(C)C (stereo unspecified)	none
Cc1ccccc1NC(=O)Cc1nc(COC(=O)CC(C)c2ccccc2)cs1 (stereo unspecified)	none
CCC(CC)C(C(=O)NCc1ccccc1)N1CCN(c2cccc(C)c2C)CC1 (stereo unspecified)	TCR CD3 inh 31 (no result: HTRA1 inh) | BSA TAMRA ctr inactive | TCR-CD3 conf inactive
CC1CCN(C(=O)COC(=O)c2ccccc2C(=O)c2ccccc2)CC1	none
Cc1onc(-c2ccccc2)c1C(=O)NN=Cc1cc(Cl)cc(Cl)c1O	TCR CD3 inh 27 (no result: HTRA1 inh) | BSA TAMRA ctr inactive | TCR-CD3 conf 34
O=C(N/N=C/C1CC=CCC1)c1ccc(Cl)cc1O (stereo unspecified)	TCR CD3 inh 20 | BSA TAMRA ctr inactive | TCR-CD3 conf inactive
CNC(=S)NNC(=O)c1cccn(Cc2ccc(Cl)cc2Cl)c1=O	TCR CD3 inh 27 (no result: HTRA1 inh) | BSA TAMRA ctr inactive | TCR-CD3 conf 26
C=CCn1c(=NC(=O)c2ccc(S(=O)(=O)N3CCc4ccccc4C3)cc2)sc2cc(S(N)(=O)=O)ccc21	TCR CD3 inh 31 | BSA TAMRA ctr inactive | TCR-CD3 conf 31
O=C(O)CC(O)C(=O)O (stereo unspecified)	none
NC(=O)c1ccc2c(c1)S(=O)(=O)c1ccccc1C2=O	none
CN(C)S(=O)(=O)c1cccc(NC(=O)COC(=O)c2cn(-c3ccccc3)nc2-c2ccccc2)c1	TCR CD3 inh 31 | BSA TAMRA ctr inactive | TCR-CD3 conf inactive
COc1ccc(C(=O)NNC(=S)NC(=O)c2cccs2)cc1	TCR CD3 inh 23 | BSA TAMRA ctr inactive | TCR-CD3 conf 30
Cc1ccc(NC(=O)CN(C)C(=O)c2cccc(-n3cccc3)c2)cc1	TCR CD3 inh 22 | BSA TAMRA ctr inactive | TCR-CD3 conf inactive
CC1(C)CC(N=C2C([N+](=O)[O-])=CC=C3C2=NC2(CCCCC2)N3O)CC(C)(C)N1	none
Cn1cnnc1SCC(=O)NC1CCCCCC1	none
COC(=O)c1c(NS(C)(=O)=O)sc2c1CCCC2	none
O=[n+]1c2c(n([O-])c3cc(F)c(N4CCCC4)cc31)CCC2	TCR CD3 inh 25 | BSA TAMRA ctr 29 | TCR-CD3 conf 28
COC(=O)c1cc2c(-c3ccccc3)c(C)c3ccccn3c-2c1C(=O)OC	none
O=[N+]([O-])C1=CC=C2C(=NC3(CCCCC3)N2O)C1=NC1CCCCC1	TCR CD3 inh 56 | BSA TAMRA ctr inactive | TCR-CD3 conf inactive
COc1ccc(CC(=O)NNC(=S)NC(=O)c2cccnc2)cc1	TCR CD3 inh 26 | BSA TAMRA ctr inactive | TCR-CD3 conf inactive
Cc1cccc(-n2cc(CNCCc3nc(C)cc(C)n3)c(-c3cccc(F)c3)n2)c1	none
Cc1cccc(N2CCN(C3=NC(=O)/C(=C\c4cn[nH]c4-c4ccccc4)S3)CC2)c1	none
COCCNC(=O)c1ccc(N2CC3CC(C2)c2cccc(=O)n2C3)c(NC(=O)c2ccccc2Br)c1 (stereo unspecified)	TCR CD3 inh 49 | BSA TAMRA ctr inactive | TCR-CD3 conf inactive
O=S(=O)(c1ccc2nc(-c3ccccc3)[nH]c2c1)N1CCN(c2cccc(Cl)c2)CC1	TCR CD3 inh 68 | BSA TAMRA ctr 27 | TCR-CD3 conf 45
CCCC(=O)NCCc1nc2ccccc2n1C	none
Clc1cc(Br)ccc1OCCOCCOc1cccc2cccnc12	none
COCCNc1oc(-c2ccc(Cl)cc2)nc1C#N	TCR CD3 inh 19 | BSA TAMRA ctr inactive | TCR-CD3 conf inactive
O=C(NC1CCCCCC1)c1ccc(Br)o1	none
COC(=O)/C(=C/Nc1ccccc1)[N+](=O)[O-]	none
O=[n+]1c2c(n([O-])c3cc(F)c(N4CCCC4)cc31)CCCC2	TCR CD3 inh 23 | BSA TAMRA ctr 30 | TCR-CD3 conf 28
Cc1ccc(NC(=S)Nc2ccc(C(C)C)cc2)cc1S(=O)(=O)N1CCCCCC1	TCR CD3 inh 22 | BSA TAMRA ctr inactive | TCR-CD3 conf inactive
Cc1ccc(C)c(CS(=O)(=O)c2cn(CC(=O)N3CCC(C)CC3)c3ccccc23)c1	none
O=C(CCC1CCN(Cc2ccc(C#CCCO)cc2)CC1)NC1CC1	none
Cc1noc(NS(=O)(=O)c2ccc(NC(=O)C(F)(F)F)cc2)c1C	none
COc1cc(-c2cc(=O)c3c(O)cc(O)cc3o2)cc(OC)c1OC	none (no result: HTRA1 inh)
CC(=O)NC(C)c1cc(F)c2cccnc2c1O (stereo unspecified)	none
COc1ccc(OCC(=O)N2CCC(n3nccc3NC(=O)C3CC3)CC2)cc1	TCR CD3 inh 21 | BSA TAMRA ctr inactive | TCR-CD3 conf inactive
COc1ccc([C@@H]2[C@@H]3C(=O)N(C(C)(C)C)C(=O)[C@@H]3[C@]3(CC(C)C)C(=O)N(c4cccc(Br)c4)C(=O)N23)cc1	none
CNC(=S)NNC(=O)c1cccn(Cc2cccc(C(F)(F)F)c2)c1=O	TCR CD3 inh 26 | BSA TAMRA ctr inactive | TCR-CD3 conf 25
COc1ccccc1OC(=O)c1ccc2nsnc2c1	TCR CD3 inh 21 | BSA TAMRA ctr inactive | TCR-CD3 conf inactive
COc1ccc(/C=C2\SC(=S)N(CCCCCC(=O)Nc3cc(C)on3)C2=O)cc1OC	none
O=C(NO)c1cc(OCC(F)(F)F)ccc1OCC(F)(F)F	none
CCCOc1ccc(/C=C/c2[nH]c(=O)[nH]c(=O)c2[N+](=O)[O-])cc1OCC	none
NNC(=O)c1nc[nH]c1C(=O)Nc1ccccc1[N+](=O)[O-]	TCR CD3 inh 30 | BSA TAMRA ctr inactive | TCR-CD3 conf inactive
C=CCNC(=O)c1onc(CSc2ccccc2F)c1C(=O)O	none
CC(=O)N1CCN(c2cc(C)nc3nc(C)nn23)CC1	none (no result: TCR CD3 inh, HTRA1 inh)
COc1ccc(C2N(C(=O)N3CCOCC3)CCN2S(=O)(=O)c2ccc(C)cc2)cc1 (stereo unspecified)	none
Nc1ccc2c(c1)C(=O)c1cc(Cl)c(Cl)cc1-2	none
C=CCN(c1ccccc1)S(=O)(=O)c1ccc2c(c1)oc(=O)n2C	TCR CD3 inh 64 | BSA TAMRA ctr inactive | TCR-CD3 conf inactive
